Results from ChEMBL document CHEMBL1135125, “Cytotoxic alpha-bromoacrylic derivatives of low molecular weight” (Bioorg Med Chem Lett, 2002).

Tests used:
Mus musculus [1] = assay: Median survival time of mice injected with L1210 cells intravenously versus untreated mice at an optimal (non toxic) dose of 25 mg/kg; assay type: functional; conditions: route intravenous
L1210 = assay: In vitro cytotoxicity against L1210 murine leukemia cells after 48 hr of continuous exposure; assay type: functional, cell-based; conditions: Mus musculus, L1210, 48 h
Summary of the method: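 L1210 murine leukaemia cells (from NCI) under continuous drug exposure for 48 h; IC50 taken from dose–response curves, mean±SE of at least two experiments.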

Caco-2 = assay: Caco-2 cell permeability coefficient was determined after 120 min of incubation; assay type: functional, cell-based; conditions: Homo sapiens
Summary of the method: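 Caco-2 cells grown 21 days on permeable polycarbonate transwell filters; apparent permeability coefficient measured after 120 min incubation per a published method; total compound recovery calculated at end of experiment.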

Mus musculus [2] = assay: Median survival time of mice injected with L1210 cells intravenously versus untreated mice at an optimal (non toxic) dose of 100 mg/kg; assay type: functional; conditions: route intravenous
Mus musculus [3] = assay: Median survival time of mice injected with L1210 cells intravenously versus untreated mice at an optimal (non toxic) dose of 50 mg/kg; assay type: functional; conditions: route intravenous
Mus musculus [4] = assay: Median survival time of mice injected with L1210 cells intravenously versus untreated mice at an optimal (non toxic) dose of 12.5 mg/kg; assay type: functional; conditions: route intravenous
Mus musculus [5] = assay: Median survival time of mice injected with L1210 cells intraperitoneally versus untreated mice at an optimal (non toxic) dose of 12.5 mg/kg; assay type: functional; conditions: route intraperitoneal

Row | SMILES | IC50 (L1210) | Papp (Caco-2) | other results
1 | C=C(Br)C(=O)Nc1cc(C(=O)Nc2ccccc2)n(C)c1 | 0.043 µM | 1.2 ×10⁻⁶ cm/s | T/C (Mus musculus [1]): 100%
2 | C=C(Br)C(=O)Nc1cc(C(=O)NCCC#N)n(C)c1 | 0.0519 µM |  | T/C (Mus musculus [2]): 100%
3 | C=C(Br)C(=O)Nc1ccc(F)cc1 | 0.0586 µM |  | T/C (Mus musculus [3]): 100%
4 | C=CC(=O)Nc1cc(C(=O)Nc2cc(C(=O)Nc3cc(C(=O)Nc4cc(C(=O)NCCC(=N)N)n(C)c4)n(C)c3)n(C)c2)n(C)c1 | 2 µM |  | 
5 | C=C(F)C(=O)Nc1cc(C(=O)Nc2cc(C(=O)Nc3cc(C(=O)Nc4cc(C(=O)NCCC(=N)N)n(C)c4)n(C)c3)n(C)c2)n(C)c1 | > 0.8 µM |  | 
6 | C=C(Br)C(=O)Nc1cc(C(=O)Nc2cc(C(=O)Nc3cc(C(=O)NCCN=C(N)N)n(C)c3)n(C)c2)n(C)c1 | 0.027 µM |  | 
7 | C=C(F)C(=O)Nc1cc(C(=O)Nc2ccccc2)n(C)c1 | > 5 µM | 39.6 ×10⁻⁶ cm/s | 
8 | C=C(Br)C(=O)Nc1ccc(C(=N)N)cc1 | > 5 µM | 3.9 ×10⁻⁶ cm/s | 
9 | C=C(Br)C(=O)Nc1cc(C(=O)Nc2cc(C(=O)Nc3cc(C(=O)Nc4cc(C(=O)NCCN=C(N)N)n(C)c4)n(C)c3)n(C)c2)n(C)c1 | 0.0018 µM |  | 
10 | C=C(Br)C(=O)Nc1ccccc1 | 0.0368 µM |  | T/C (Mus musculus [4]): 117%
11 | C=C(Br)C(=O)Nc1cc(C(=O)Nc2cc(C(=O)Nc3cc(C(=O)Nc4cc(C(=O)NCCC(=N)N)n(C)c4)n(C)c3)n(C)c2)n(C)c1 |  | 38.2 ×10⁻⁶ cm/s | 
12 | C=C(Br)C(=O)Nc1ccc(N(C)C)cc1.Cl | 0.054 µM |  | T/C (Mus musculus [1]): 100%
13 | C=C(Br)C(=O)Nc1cc(C(=O)Nc2cc(C(=O)NCCN=C(N)N)n(C)c2)n(C)c1 | > 0.5 µM |  | 
14 | C=C(Br)C(=O)Nc1cc(C(=O)NCCC(=N)N)n(C)c1 | > 2.5 µM | 0.69 ×10⁻⁶ cm/s | 
15 | C=C(Br)C(=O)Nc1cc(C(=O)Nc2cc(C(=O)NCCC(=N)N)n(C)c2)n(C)c1 | 1.3 µM | 5.58 ×10⁻⁶ cm/s | 
16 | C=C(Br)C(=O)Nc1cc(C(=O)Nc2cc(C(=O)Nc3cc(C(=O)NCCC(=N)N)n(C)c3)n(C)c2)n(C)c1.Cl |  | 15.2 ×10⁻⁶ cm/s | T/C (Mus musculus [5]): 175%
